Measurements published in the EternaBench riboswitch data.

Tested on: MS2 coat protein
Assay: apparent Kd, MS2 coat protein; higher = weaker binding; RNA-MaP array; FMN 200 µM where present
In short: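 Each design was made on Illumina sequencing-chip clusters by stalled E. coli RNA polymerase and titrated with SNAP-549-labelled MS2 coat protein from 0.7 or 1.5 nM, doubling to 3 µM, in the absence and then the presence of constant ligand. The buffer was 100 mM Tris-HCl pH 7.5, 80 mM KCl, 4 mM MgCl2, BSA, DTT, yeast tRNA and Tween-20. The apparent Kd is the median of filtered per-cluster fits of binding curves, with green signal normalised to red-channel RNA signal and control-cluster median Fmax.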

[1] = designed as: OFF switch for flavin mononucleotide, no ligand
[2] = ligand present: flavin mononucleotide, designed as: OFF switch for flavin mononucleotide
[3] = designed as: ON switch for flavin mononucleotide, no ligand
[4] = ligand present: flavin mononucleotide, designed as: ON switch for flavin mononucleotide

Row | Sequence | apparent Kd [1] [nM] | apparent Kd [2] [nM] | apparent Kd [3] [nM] | apparent Kd [4] [nM]
1 | AAAUUUAACGAAGGAUAUGGUUACAUGAGGAUCACCCAUGUAUAUUUUGUGAUCUUGUUUAAGUUCCAGAAGGUCGUAUACAUA | 74.1 | 294 |  | 
2 | GCGUUCUUGUAGAAGGUACAUACAAUCUCUUUUUAACACAUGACACAUGAGGAUCACCCAUGUUGUAAGGAUAUACAUGAACGC |  |  | 8.7 | 8.86
3 | GAUUGACAUGAGGAUCACCCAUGUGAGGAUAUCGGCCGGACCUUGUUAGCUUCCAUCGCGAGAAGGCACAUAGG | 28.1 | 37.1 |  | 
4 | GACUUGCGCACAGGAUAUCCACGUAGCGGACGUGGAGAAGGGUGACAUGAGGAUCACCCAUGUACGUAAGUCUGGAUCACUUCC |  |  | 48.3 | 21.8
5 | AUUUUUUGUCAUGUACAUGAGGAACAUGAGGAUCACCCAUGUAGAAGGAAUUUUUUUAAGUUUAGUUAGGAUAUACAUAUAUUA | 47.7 | 28.6 |  | 
6 | CCCUAGGUAGGAUAUACUUGGGCUCGGCUGAUGUGCUUAAAACAUGAGGAUCACCCAUGUAGAAGGACUAAGGC | 15.3 | 12.9 |  | 
7 | UUAAAUCAUGUAGGAUAUGCAUGGCGAAGCUACGCAGAAGGACAUGAGGAUCACCCAUGUGCUAGCGUCUGAGAACAGAUGCAA | 42 | 235 |  | 
8 | ACGCCCUGAGGAUAUCUUAUCCCGUACAUGAGGAUCACCCAUGUUCUCCUCCGGGCUCCGAGAGAAGGCAGGCCCA | 26.7 | 37 |  | 
9 | GGUGGUCCUGUUACAUGAGGAUCACCCAUGUGAGGGCCACGUAGAAGGACCCAGAACUCCUUUGGGUAGGAUAUAUGGGCCUUC | 4.78 | 5.97 |  | 
10 | GUUGGGUGUCAUGUCGCACAUGAGGAUCACCCAUGUAGGAGGUAGGAUAUCCACGAGAAACGAGAGGAGAAGGGCCAUUAGCGU | 19.2 | 23 |  | 
11 | ACAUCGACAGGAUAUACGUGAGUGGAAAAAGUAUGUCCACUACAUGAGGAUCACCCAUGUAGAAGGGUCGAUGA | 16.2 | 15 |  | 
12 | GAGACUACCGAGAAGGGCAUAUUAAGACUCUUCGUACUACGCCUAGACAUGAGGAUCACCCAUGUGCAGGAUAUCGAGCGGCUC | 6.38 | 6.05 |  | 
13 | UUUUAAUAAGAGAAGGAGGACUUCAUGAGGAUCACCCAUGUGUUAGUACUUAGGAUAUUUAAUAACAUGAGGAUCACCCAUGUC |  |  | 44.1 | 43
14 | GCCACGGGAGGAUAUCGCGGAGGCUACAUGAGGAUCACCCAUGUCUGGUCUUCGUGCUCCCGAGAAGGCCCGUCAG | 14 | 32.9 |  | 
15 | CGGGUCUGAGGAUAUCCAUCUUCAUACAUGAGGAUCACCCAUGUUUACCCUUGGGUUCCUGGAGAAGGCAGUUUUC | 166 | 162 |  | 
16 | AAGAAAGUUUACGAGGAUAUGUUCCGCAUAACAUGAGGAUCACCCAUGUGAACAAGAAAGGCGACGCAGAAGGCGUGAGCAAAGA |  |  | 359 | 43.2
17 | AAAAAACAUGAGGAUCACCCAUGUGAGGAUAUCACUAGUCAGUCCUCGGAGUGAGUUCUGAGAAGGCACAUAAA | 118 | 106 |  | 
18 | GCGAUUUUGUAGAAGGUACGUUAUAAGACAAUGUAAGGAUAUACUGACAUGAGGAUCACCCAUGUAUAAAUAGUUAACAGUCGC |  |  | 8.89 | 6.68
19 | GAUUCACAUGAGGAUCACCCAUGUGAGGAUAUCUAGGUGCGGAGGCUAAGGCCUCCAGAGAGAAGGCACAUGGC | 27.3 | 41.3 |  | 
20 | UAAAUCUUGUAAGGAUAUACACGAGAUUCAAGUGUAGAAGGUACUUACAUGAGGAUCACCCAUGUAUACAUGGAUAAUAUAUAU |  |  | 206 | 32.2
21 | UUUUAGAGAGGAUAUAUAAAGUGAAACAUGAGGAUCACCCAUGUAAUUUUAUGGAUGUAAAUAGAAGGCUCAUUUA | 33.3 | 28.6 |  | 
22 | CCUCCACAUGAGGAUCACCCAUGUCAGGAUAUCGUGUGUGCGUUUUCGGUCUUUCGCGCGAGAAGGGACGUCUG | 30.6 | 34.9 |  | 
23 | CACUCACAUGAGGAUCACCCAUGUCCUAGCAGGUCAGGAUAUAGCUCGGAUGCGUUGAGUCUAGAAGGGACACGUU |  |  | 96.7 | 62.5
24 | CACCGUUAGCGAGGAUAUCGUACAUGAGGAUCACCCAUGUAAUAAAUGAGAAUUUCGGAUGUAUGCGAGAAGGCGCAAAUCGGC | 59 | 43.4 |  | 
25 | AUACGGGCCCAGAAGGUGCCAGCGAGAGCUGCACAUGAGGAUCACCCAUGUUGUCGGUGACGACGCAAGGAUAUGGGCCCGUAU |  |  | 23.4 | 6.63
26 | AUCUCGUCAGGAUAUUGGAUCUGGAUCGAAAGGUCUAGGUCUAAGAAGGGACAUGAGGAUCACCCAUGUCUGGU | 22.9 | 69.6 |  | 
27 | AAUUGAAACGUAGGAUAUCGCUAUAAAUUAAUUCGAGAAGGACGUACAUGAGGAUCACCCAUGUUAAAUGGUGUAGUUUAGUUG | 108 | 270 |  | 
28 | AAUUGACACGUAGGAUAUCGAACUAUUUUAACACGAGAAGGACGUACAUGAGGAUCACCCAUGUUUAAUGGUGUAGAUAAGUUG | 70.9 | 188 |  | 

Row | Sequence | apparent Kd [1] [nM] | apparent Kd [2] [nM] | apparent Kd [3] [nM] | apparent Kd [4] [nM]
29 | GCCAGGAUGUAAGGAUAUGCUGAGGAAUACUCAGCAGAAGGUACAUGAGGAUCACCCAUGUAAUCCAAUAAUAAAUAACCUGGC | 11.3 | 23.4 |  | 
30 | GUGUACUGAGGAUAUGCUGGAAUCUAGCGAAGCUAGGUUCCACAUGAGGAUCACCCAUGUAGAAGGCGGUACAC | 34.2 | 13.7 |  | 
31 | ACAUGAGGAUCACCCAUGUGAACAUAGGAUAUUGGUGAUCAGGCAUGUUAUACAGGAUAUGUCUGCGAGAAGGGUGCACGUUGC |  |  | 524 | 412
32 | UUAACUCAUGUAGGAUAUGCAUGGCGAAGCUACGCAGAAGGACAUGAGGAUCACCCAUGUUCUAGCGUCUGAGUACAGAUGCAA | 43.4 | 290 |  | 
33 | AGCAUGUGAGGAUAUGUGACCCUCGUCCUAAGGACAAGGGAAUAGAAGGCACAUGAGGAUCACCCAUGUGAUGA | 54.6 | 168 |  | 
34 | GUCAGCUCGUCAGGAUAUACAUGAUAGAUCGAUUAAUUAAUUAAUUUAACAUGAGGAUCACCCAUGUAGAAGGGACGAGCUGAC | 80.1 | 71.9 |  | 
35 | AGGUGACAUGAGGAUCACCCAUGUCAGGAUAUAUACACCGCCGGCGUGAAGCCGACGGAUAGAAGGGACAAAAU | 16.6 | 21.6 |  | 
36 | ACAUUUUAUGCAGGAUAUUGACUUUGGAUUAAACAAGAAGGGCAUUACAUGAGGAUCACCCAUGUUUUAUUGGUAUAUAAGUUC | 13.9 | 17.1 |  | 
37 | AUACCACGAGGAUAUCGUCUAUUUUACAUGAGGAUCACCCAUGUUAUCUUUGUAAUGUUUCGAGAAGGCGUGUUUU | 34.2 | 23.9 |  | 
38 | GGUGCACGCACAGGAUAUCCGGCGACGCUCGUCGGAGAAGGGUGACAUGAGGAUCACCCAUGUACGUGCAACUCAGUUUGAGAG |  |  | 35.7 | 28.1
39 | GCCAUCGCAUGAGGAUAUGCUCCGGUUUCCGGAGCAGAAGGCGUGUCAUAAGACAUGAGGAUCACCCAUGUAGUUAAGAUGGCA |  |  | 246 | 10.6
40 | UUACUCAUGUAAGGAUAUGCAGCCGUUUCGGCUGCAGAAGGUACUAUAAUACAUGAGGAUCACCCAUGUCUUUUUAAUUUUUAU |  |  | 88.7 | 40.4
41 | CCGUAAAAUGGAGGAUAUGGAGCCUUAUUGGCUCCAGAAGGUCAUAAAACAUGAGGAUCACCCAUGUCGGCGGUCAAUAGACCG |  |  | 47.9 | 20.2
42 | AAAACUGCUCAGGAUAUUUGUGUGUCAGGGCAUAAAGAAGGGAGCACAUGAGGAUCACCCAUGUGUUGGGUUCC | 98.5 | 149 |  | 
43 | AACAGGUCAGGAUAUACAUGAGGAUCACCCAUGUAACAAGCGGAGGCGACUUCUCAAGGUAGAAGGGAUCUCCG | 19.8 | 18.9 |  | 
44 | GUGGUCAGACAUGAGGAUCACCCAUGUGGAAUAAAUAACGGACAGGAUAUCGAAUAUAGGAUAUACGAGAAGGGUUGAUUGGUG |  |  | 83.7 | 106
45 | GGUGUCGCAUGAGGAUAUGGUCAGCUUUGCUGACCAGAAGGCAUGUCGAUAGACAUGAGGAUCACCCAUGUAGUAAAGACACCA |  |  | 990 | 72.7
46 | GAAUUACAUGAGGAUCACCCAUGUGAGGAUAUCGAUGUAACUAGCAGCGUGCGGGACUCGAGAAGGCACUUGGA | 39.1 | 67.5 |  | 
47 | AAACAUGUCCGAGGAUAUCUGGAAACAUUUCCAAGAGAAGGCGGACAUGAGGAUCACCCAUGUCUCUCCUCAUCAAAUCCGAGU | 9.24 | 89.3 |  | 
48 | AAUUUACAGCUAGGAUAUACAUGAGGAUCACCCAUGUAAUGAUCGGAUCUUAUGAUCGUAUCCGUGUAGAAGGAGCAAAUAAGA | 8.12 | 8.8 |  | 
49 | GGGUACGUUUCGUAGCAGUGUCAUCGAGAAGGCCCUGACAUGAGGAUCACCCAUGUUGUUACAUGGGAGGAUAUCGAUGAUCCC |  |  | 53.6 | 8.36
50 | UAUUAGCUAGGAUAUACAUGAGGAUCACCCAUGUCACGGGUCCACUUGUCCUAUGCGUGUAGAAGGAGCGACCC | 22.4 | 25.8 |  | 
51 | GCAUGCGUUCGAGGAUAUCGGUGAGCAACGGAACGAGAAGGCGAUCGAAUGUCACAUAUUAUGUACAUGAGGAUCACCCAUGUA |  |  | 104 | 43.4
52 | AGUAGAUCAGGAUAUACGUGAAAGGUCAAAGUGUCCCUUCUACAUGAGGAUCACCCAUGUAGAAGGGAUCUACA | 12.8 | 12.5 |  | 
53 | UCGCUGCGAGGAUAUACAUGAGGAUCACCCAUGUACGGGUCCGGGUCUUUGUCUAUUGGUAGAAGGCGCAGUGA | 55.7 | 175 |  | 
54 | UUAUUUAGGUAGGAUAUCGAUACUAAUUACUAUCGAGAAGGGUCUACAUGAGGAUCACCCAUGUUAGCAUGUUU | 27.2 | 25.5 |  | 
55 | UGGUACUAGGGAGGAUAUGGGAAGAUACAUGAGGAUCACCCAUGUUUAAGAAUGCCGAGAGGCAACCAGAAGGCCCUAGUACCU |  |  | 8.27 | 5.57
